Measured values published in ChEMBL document CHEMBL1128182, “Synthesis of substituted 1-norbornylamines with antiviral activity” (J Med Chem, 1995).
Values after ≈ are worked out from the molar mass of the structure shown.

Tests used:
[1] = test system: MDCK; experiment: Minimum inhibitory concentration against influenza A virus, in MDCK cells from dog kidney; format: functional; conditions: Canis lupus familiaris
In short: (§1)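 MDCK dog kidney cells infected with influenza A. MIC50 is the lowest concentration giving a 50% drop in virus yield. MTC50 is the lowest concentration toxic to 50% of cells. Selectivity index is MTC50 divided by MIC50, in µg/mL terms. Amantadine hydrochloride served as the reference.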

[2] = Minimum toxic concentration against influenza A virus, in MDCK cells from dog kidney; format: ADME, cell-based, Canis lupus familiaris; conditions: read-out: MTC50; in short: as §1
[3] = […] against African Swine Fever Virus; format: functional
[4] = Ratio of MIC50 to MTC50 against HSV-2; format: functional
[5] = Minimum toxic concentration against African swine fever virus, in vero monkey kidney cells; format: ADME, cell-based; conditions: chlorocebus sabaeus, read-out: MTC50
[6] = test system: Vero; experiment: Minimum inhibitory concentration against African swine fever virus, in vero monkey kidney cells; format: functional; conditions: Chlorocebus sabaeus
[7] = Minimum toxic concentration against herpes simplex virus 2, in vero monkey kidney cells; format: ADME, cell-based; conditions: chlorocebus sabaeus, read-out: MTC50
[8] = test system: Vero; experiment: Minimum inhibitory concentration against herpes simplex virus 2, in vero monkey kidney cells; format: functional; conditions: Chlorocebus sabaeus

| SMILES | MIC50 [1] | MCC [2] | Selectivity index [3] | Selectivity index [4] | MCC [5] | MIC50 [6] | MCC [7] | MIC50 [8] |
| --- | --- | --- | --- | --- | --- | --- | --- | --- |
| Cl.NC12CC3CC(CC(C3)C1)C2 [AMANTADINE HYDROCHLORIDE] | 0.5 µg/mL | 300 µg/mL | – | – | – | – | – | – |
| C=C1C2(NCC)CCC(C2)C1(C)C (stereo not drawn) | 5 µg/mL (≈ 27.9 µM) | 200 µg/mL | 3 | 1 | 300 µg/mL | 100 µg/mL (≈ 558 µM) | 300 µg/mL | 300 µg/mL (≈ 1670 µM) |
| CC1C2CCC(N)(C2)C1(C)C (stereo not drawn) | 5 µg/mL (≈ 32.6 µM) | 50 µg/mL | 8 | 8 | 200 µg/mL | 25 µg/mL (≈ 163 µM) | 200 µg/mL | 25 µg/mL (≈ 163 µM) |
| CC1C2(N)CCC(C2)C1(C)C (stereo not drawn) | – | – | 10 | 6 | 300 µg/mL | 30 µg/mL (≈ 196 µM) | 300 µg/mL | 50 µg/mL (≈ 326 µM) |
| CCNC12CCC(C1)C(C)C2(C)C (stereo not drawn) | < 10 µg/mL | 100 µg/mL | 12 | 12 | 300 µg/mL | 25 µg/mL (≈ 138 µM) | 300 µg/mL | 25 µg/mL (≈ 138 µM) |
| C=C1C2CCC(NCC)(C2)C1(C)C (stereo not drawn) | 0.1 µg/mL (≈ 0.558 µM) | 100 µg/mL | 13 | 4 | 400 µg/mL | 30 µg/mL (≈ 167 µM) | 400 µg/mL | 100 µg/mL (≈ 558 µM) |
| CCNC12CCC(C1)C(C)(C)C2C (stereo not drawn) | 0.1 µg/mL (≈ 0.552 µM) | 100 µg/mL | 10 | 4 | 300 µg/mL | 30 µg/mL (≈ 165 µM) | 300 µg/mL | 75 µg/mL (≈ 414 µM) |
